Here are results for one compound from ChEMBL document CHEMBL3425508, “Discovery of potent hexapeptide agonists to human neuromedin u receptor 1 and identification of their serum metabolites” (ACS Med Chem Lett, 2015).

The structures appear in SMILES notation. The source made the active and inactive calls. The rule behind the calls is not given here. Non-standard residues stand in square brackets, D forms with d. Residues, ends and D or L forms follow the SMILES beside them. *: point of attachment. Phe(4-F) = N[C@@H](Cc1ccc(F)cc1)C(=O)O; Acetyl(2-thienyl) = O=C(Cc1cccs1)*

Series [1] addresses T1, Neuromedin-U receptor 1 (Homo sapiens) (UniProt Q9HB89).
T1 sequence (whole entry): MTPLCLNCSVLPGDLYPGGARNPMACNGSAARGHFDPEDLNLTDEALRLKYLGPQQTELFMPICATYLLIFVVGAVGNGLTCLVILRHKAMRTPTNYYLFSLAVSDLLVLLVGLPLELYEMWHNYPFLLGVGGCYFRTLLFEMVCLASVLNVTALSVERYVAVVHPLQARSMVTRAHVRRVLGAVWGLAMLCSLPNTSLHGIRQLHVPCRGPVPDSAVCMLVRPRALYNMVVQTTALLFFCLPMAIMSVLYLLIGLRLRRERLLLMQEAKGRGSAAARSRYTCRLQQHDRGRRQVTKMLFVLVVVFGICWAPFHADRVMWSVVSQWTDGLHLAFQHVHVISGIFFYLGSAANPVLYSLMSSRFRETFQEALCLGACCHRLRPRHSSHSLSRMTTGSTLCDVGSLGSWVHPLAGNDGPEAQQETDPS
The series is described as follows: Agonist activity at human NMUR1 expressed in CHO cells assessed as intracellular calcium flux at 1 and 10 nM by Fluo-4 AM dye based fluorometric imaging method relative to 1000 nM human neuromedin U. It is filed as functional, cell-based.

Series [2] deals with T2, Neuromedin-U receptor 2 (Homo sapiens, UniProt Q9GZQ4). The series is described as follows: Agonist activity at human NMUR2 expressed in CHO cells assessed as intracellular calcium flux at 1 and 10 nM by Fluo-4 AM dye based fluorometric imaging method relative to 1000 nM human neuromedin U. It is filed as functional, cell-based.
T2 sequence (Q9GZQ4 whole entry): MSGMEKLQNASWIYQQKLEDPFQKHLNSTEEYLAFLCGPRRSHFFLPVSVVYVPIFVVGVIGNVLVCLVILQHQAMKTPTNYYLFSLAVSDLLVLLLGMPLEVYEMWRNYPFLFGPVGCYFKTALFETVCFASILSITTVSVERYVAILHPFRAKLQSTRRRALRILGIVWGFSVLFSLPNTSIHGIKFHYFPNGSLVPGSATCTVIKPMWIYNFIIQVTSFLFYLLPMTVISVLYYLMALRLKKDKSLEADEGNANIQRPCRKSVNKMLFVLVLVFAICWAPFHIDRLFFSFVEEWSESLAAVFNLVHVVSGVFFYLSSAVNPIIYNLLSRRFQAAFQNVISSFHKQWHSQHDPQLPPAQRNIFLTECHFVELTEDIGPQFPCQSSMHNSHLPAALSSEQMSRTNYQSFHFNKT
For a further series, the target named is T3, Neuromedin-U receptor 1 (Homo sapiens, UniProt Q9HB89).
T3 sequence (Q9HB89 whole entry): T1 sequence (whole entry)
The series is described as follows: Agonist activity at human NMUR1 expressed in CHO cells assessed as intracellular calcium flux at by Fluo-4 AM dye based fluorometric imaging method. It is filed as functional, cell-based. Summed up: (§1)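 Dose–response Ca2+ mobilization in CHO cells stably expressing human NMUR1 or NMUR2. Peptides run at 10^-12–10^-6 M with hNMU as reference. EC50 and intrinsic activity derived from the curves. Triplicate determinations.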

For series [3], the target named is T1, Neuromedin-U receptor 1 (Homo sapiens). The series is described as follows: Intrinsic agonist activity at human NMUR1 expressed in CHO cells assessed as intracellular calcium flux at by Fluo-4 AM dye based fluorometric imaging method. It is filed as functional, cell-based. The method in brief: as §1
In series [4] the target is T2, Neuromedin-U receptor 2. The series is described as follows: Agonist activity at human NMUR2 expressed in CHO cells assessed as intracellular calcium flux at by Fluo-4 AM dye based fluorometric imaging method. The class given is functional, cell-based. Summed up: as §1
Series [5] addresses T2, Neuromedin-U receptor 2. The experiment in a line: Intrinsic agonist activity at human NMUR2 expressed in CHO cells assessed as intracellular calcium flux at by Fluo-4 AM dye based fluorometric imaging method. It is filed as functional, cell-based. The method in brief:
as §1

The subject of series [6] is Serum. The experiment in a line: Drug metabolism in 25% rat serum assessed as cleavage at Phe(2)-Arg(3) site at 1 mM at 37 degC by RP-HPLC method. It is filed as ADME, cell-free. The conditions noted are these: 1000 µM. Summed up: (§2)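 Peptides incubated in 25% rat serum at 37 °C and sampled over time (10, 30, 60 min). Samples extracted on Sep-Pak C18 cartridges and analysed by C18 RP-HPLC with UV detection at 220 nm. Metabolites identified by mass spectrometry. Recovery of intact peptide measured at 10 or 60 min, in triplicate.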

The subject of series [7] is Serum. The series is described as follows: Drug metabolism in 25% rat serum assessed as cleavage at Arg(5)-Asn(6) site at 1 mM at 37 degC by RP-HPLC method. The class given is ADME, cell-free. As to conditions: 1000 µM. The method in brief: as §2
The test system of series [8] is Serum. The series is described as follows: Drug degradation in 25% human serum at 1 mM at 37 degC by RP-HPLC method. It is filed as ADME, cell-free. The conditions noted are these: 1000 µM, TDE = time-dependent effect.
A short description of series [9]: Drug metabolism in 25% rat serum assessed as drug recovery at 1 mM incubated for 10 mins at 37 degC by RP-HPLC method. The conditions noted are these: read-out: Drug recovery. It is filed as ADME, cell-free. Summed up: as §2

For `N=C(N)NCCC[C@H](NC(=O)[C@@H]1CCCN1C(=O)[C@H](CCCNC(=N)N)NC(=O)[C@H](Cc1ccc(F)cc1)NC(=O)[C@H](Cc1c[nH]c2ccccc12)NC(=O)Cc1cccs1)C(=O)N[C@@H](CC(N)=O)C(N)=O` ({Acetyl(2-thienyl)}-W[Phe(4-F)]RPRN-NH2), the outcome (in [1]; on Neuromedin-U receptor 2 [2]) was Active. Moreover, the EC50 was determined as 0.083 nM at Neuromedin-U receptor 1 and 2.6 nM at Neuromedin-U receptor 2 [4]. The Intrinsic activity was determined as 95% in series [3] and 82% at Neuromedin-U receptor 2 [5]. For the same compound, the Drug metabolism result in the series with Serum [6] and with Serum [7] was “metabolite_detected” throughout. Moreover, in the series with Serum [8], the Drug degradation entry is “tde”. In addition, in series [9], the remaining at 10 min, 1000 µM worked out at 42.7%.
